Data on eight compounds can be found in ChEMBL document CHEMBL1147882, “In vitro efficiency of new acridyl derivatives against Plasmodium falciparum” (Bioorg Med Chem, 2007).

Format in all cases: functional, organism-based
Experiment [1] concerns Plasmodium falciparum. In words: Antimalarial activity against chloroquine-sensitive Plasmodium falciparum 3D7 by hypoxanthine uptake. The gist of the method:
(§1)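 Synchronous parasites diluted in A-positive human erythrocytes with RPMI 1640 + 10% human serum, 25 mM HEPES, 25 mM NaHCO₃, to 0.2 parasitemia and 1.5 hematocrit. Added to wells predosed with drug, 0.06 to 200 µM in triplicate. 1 µCi [³H]hypoxanthine per well, 42 h at 37 °C. Incorporated radioactivity counted by scintillation. IC50 from non-linear regression of log-dose/response versus drug-free controls.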

Experiment [2] concerns Plasmodium falciparum. Nature of the experiment: Antimalarial activity against chloroquine-resistant Plasmodium falciparum FCR3 by hypoxanthine uptake. The gist of the method: as §1
Experiment [3] deals with Plasmodium falciparum. In words: Antimalarial activity against chloroquine-resistant Plasmodium falciparum W2 by hypoxanthine uptake. The gist of the method: as §1
Experiment [4] concerns Plasmodium falciparum. Nature of the experiment: Antimalarial activity against chloroquine-resistant Plasmodium falciparum Bre1 by hypoxanthine uptake. In short, it runs like this: as §1

The term IC50 denotes the concentration needed to halve the response being measured. Low values mean higher potency, high ones lower potency. As to `N=C(N)NCCCC(N)C(=O)NCC(=O)NCCCCCCNC(=O)c1c2ccccc2nc2ccccc12` (configuration not stated), the 50% inhibitory concentration (IC50) came out at 42000 nM in the experiment on Plasmodium falciparum [1], 42500 nM in the experiment on Plasmodium falciparum [2], 43600 nM with Plasmodium falciparum [3] and 47600 nM in the experiment with Plasmodium falciparum [4].

Turning to `COc1ccc2nc3cc(Cl)ccc3c(NCCCCCCNC(=O)CCN)c2c1`, the IC50 with Plasmodium falciparum [1] was found to be 910 nM; with Plasmodium falciparum [2] it was 1250 nM; in the experiment on Plasmodium falciparum [3], 1250 nM; in the experiment with Plasmodium falciparum [4], 1260 nM.

On to `COc1ccc2nc3cc(Cl)ccc3c(NCCCCCCNC(=O)CCNC(=O)CCNC(=O)C(N)CCCNC(=N)N)c2c1` (configuration not stated), for which the IC50 in the experiment with Plasmodium falciparum [1] came out at 3320 nM; in the experiment with Plasmodium falciparum [2], 860 nM; with Plasmodium falciparum [3] it was 940 nM; in the experiment on Plasmodium falciparum [4] it was 860 nM.

For the compound `COc1ccc2nc3cc(Cl)ccc3c(NCCCCCCNC(=O)CCCNC(=O)CNC(=O)C(N)CCCNC(=N)N)c2c1` (configuration not stated), the IC50 in the experiment with Plasmodium falciparum [1] was 840 nM; in the experiment on Plasmodium falciparum [2] it was 670 nM; in the experiment on Plasmodium falciparum [3] it was 820 nM; in the experiment with Plasmodium falciparum [4], 500 nM.

With `COc1ccc2nc3cc(Cl)ccc3c(NCCCCCCNC(=O)CCCNC(=O)CN)c2c1`, the half-maximal inhibitory concentration (IC50) in the experiment with Plasmodium falciparum [1] stood at 890 nM; in the experiment on Plasmodium falciparum [2], 810 nM; with Plasmodium falciparum [3] it was 830 nM; with Plasmodium falciparum [4], 620 nM.

Take `COc1ccc2nc3cc(Cl)ccc3c(NCCCCCCNC(=O)CCCN)c2c1`: the half-inhibitory concentration (IC50) in the experiment with Plasmodium falciparum [1] was found to be 190 nM; in the experiment on Plasmodium falciparum [2], 540 nM; in the experiment with Plasmodium falciparum [3], 570 nM; with Plasmodium falciparum [4], 180 nM.

Consider `COc1ccc2nc3cc(Cl)ccc3c(NCCCCCCN)c2c1`, for which the IC50 with Plasmodium falciparum [1] came out at 130 nM; in the experiment with Plasmodium falciparum [2], 200 nM; with Plasmodium falciparum [3] it was 180 nM; with Plasmodium falciparum [4] it was 170 nM.

Turning to `N=C(N)NCCCC(N)C(=O)NCC(=O)NCCCCCCCC(=O)Nc1c2ccccc2nc2ccccc12` (configuration not stated), the half-maximal inhibitory concentration (IC50) turned out to be 27100 nM with Plasmodium falciparum [1], 27200 nM in the experiment with Plasmodium falciparum [2], 30500 nM in the experiment with Plasmodium falciparum [3] and 28700 nM in the experiment on Plasmodium falciparum [4].
